Published values collected from several papers.
Target: Serine/threonine-protein kinase Nek1 (NEK1, Homo sapiens, UniProt Q96PY6)
Sequence (Q96PY6 1-1258, as in one of the studies): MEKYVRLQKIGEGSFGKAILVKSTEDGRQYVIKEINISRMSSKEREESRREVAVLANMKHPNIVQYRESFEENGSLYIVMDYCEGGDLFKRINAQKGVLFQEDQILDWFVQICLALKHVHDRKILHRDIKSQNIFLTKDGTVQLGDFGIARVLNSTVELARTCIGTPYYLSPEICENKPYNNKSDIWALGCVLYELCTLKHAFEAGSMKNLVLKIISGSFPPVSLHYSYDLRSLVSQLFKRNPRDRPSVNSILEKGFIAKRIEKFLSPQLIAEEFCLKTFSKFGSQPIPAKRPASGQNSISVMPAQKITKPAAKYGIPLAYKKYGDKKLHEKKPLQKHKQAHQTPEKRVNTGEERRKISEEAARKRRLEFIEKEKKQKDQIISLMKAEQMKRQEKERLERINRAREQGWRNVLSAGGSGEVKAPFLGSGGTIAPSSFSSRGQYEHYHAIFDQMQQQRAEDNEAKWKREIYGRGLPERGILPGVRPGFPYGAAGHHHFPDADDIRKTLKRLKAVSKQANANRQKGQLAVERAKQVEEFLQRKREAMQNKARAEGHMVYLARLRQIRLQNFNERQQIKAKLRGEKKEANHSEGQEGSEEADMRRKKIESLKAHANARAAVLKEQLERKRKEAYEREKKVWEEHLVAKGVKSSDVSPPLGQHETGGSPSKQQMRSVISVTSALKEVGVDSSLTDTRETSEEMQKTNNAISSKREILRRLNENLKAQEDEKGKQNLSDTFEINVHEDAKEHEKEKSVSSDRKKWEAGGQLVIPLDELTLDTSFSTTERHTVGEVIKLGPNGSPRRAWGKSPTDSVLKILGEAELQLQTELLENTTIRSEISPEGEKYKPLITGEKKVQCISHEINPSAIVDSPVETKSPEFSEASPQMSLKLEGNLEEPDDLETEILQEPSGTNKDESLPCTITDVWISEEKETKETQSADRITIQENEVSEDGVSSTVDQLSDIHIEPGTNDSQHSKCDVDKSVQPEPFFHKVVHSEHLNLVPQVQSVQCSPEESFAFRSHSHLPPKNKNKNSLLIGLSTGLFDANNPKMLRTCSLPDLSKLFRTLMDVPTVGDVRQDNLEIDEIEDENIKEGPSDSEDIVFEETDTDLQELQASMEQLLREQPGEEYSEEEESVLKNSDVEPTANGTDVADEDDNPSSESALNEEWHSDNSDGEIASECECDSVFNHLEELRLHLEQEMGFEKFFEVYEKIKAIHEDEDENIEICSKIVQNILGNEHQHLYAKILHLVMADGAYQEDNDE

| Compound | test | system | conditions | measurement | value |
| --- | --- | --- | --- | --- | --- |
| C[C@H](c1ccnc(Nc2nc3ccc(-c4cc(N(C)C)ncn4)cc3[nH]2)c1)N1CCN(C(=O)CC(F)(F)F)CC1 | cell-free assay, competition with immobilised ligand |  | 0.1 µM | remaining binding | 93% |
| Cn1cnc(Br)c1C1=CN(c2ncnc3[nH]cnc23)CCS1 | enzyme activity, inhibitor, radiometric |  | 2 µM | inhibition | 96.5% |
| Nc1c(C(=O)NCc2ccc(C(=O)NCCCC3CCCCC3)cc2)cnn1-c1ccccc1 | cell-free assay, competition with immobilised ligand |  | 0.1 µM | remaining binding | 84% |
| CC(C)(O)[C@H]1CC[C@H](Nc2ccc3ncc(-c4cccc(C(F)(F)F)c4)n3n2)CC1 | enzyme activity, inhibitor |  | 1 µM | remaining activity | 48.3% |
| Cc1ccc(C(=O)Nc2ccc(CN3CCN(C)CC3)c(C(F)(F)F)c2)cc1C#Cc1cnc2cccnn12 | enzyme activity, inhibitor |  | 23.5 nM | remaining activity | 98% |
| O=C1Nc2ccc(Cl)cc2C1=Cc1cc(Cl)c(O)c(Cl)c1 | cell-free assay |  | 0.5 µM | remaining signal | 81.5% |
| CO[C@@H](C)c1c(Nc2ccc([C@@H](N(C)C(=O)C3CCS(=O)(=O)CC3)C(F)(F)F)cc2)cnc2cc(Cl)nn12 | cell-free assay, competition with immobilised ligand |  | 1 µM | remaining binding | 100% |
| c1ccc(CNc2nc(N3CCOc4ccccc43)nc3c2CCCC3)cc1 | target engagement in cells, inhibitor, chemoproteomics |  | 20 mM | inhibition | -7.6% |
| Cc1c(NC(=O)c2cc(C(N)=O)nc3cc(F)ccc23)c(C(F)(F)F)nn1Cc1ccc(C(C)(C)C)cc1 | cell-free assay, competition with immobilised ligand |  | 1 µM | remaining binding | 97% |
| CC(C)(C)c1nc(-c2cccc(NS(=O)(=O)c3c(F)cccc3F)c2F)c(-c2ccnc(N)n2)s1 | enzyme activity, inhibitor, radiometric |  | 1 µM | remaining activity | 63% |
| O=C(Nc1cnn(-c2csc(C(=O)NC3COC3)c2)c1)Nc1c(F)cccc1Cl | enzyme activity, inhibitor |  | 5 µM | remaining activity | 77.2% |
| O=C1NC(=O)c2cc(Nc3ccc(F)cc3)c(Nc3ccc(F)cc3)cc21 | cell-free assay |  | 0.5 µM | remaining signal | 88% |
| CCCCNc1ncc2c(-c3ccc(F)cc3)nn(C[C@H]3CC[C@H](N)CC3)c2n1 | target engagement in cells, inhibitor, chemoproteomics |  | 20 mM | inhibition | -3.7% |
| CCN1CCN(Cc2ccc(NC(=O)c3ccc(C)c(/C=C/c4cnc5[nH]ccc5c4OC)c3)cc2C(F)(F)F)CC1 | target engagement in cells, inhibitor, chemoproteomics | A-375 | 5 µM | inhibition | -11.6% |
| O=C(Nc1cnn(-c2csc(C(=O)NC3COC3)c2)c1)Nc1ccccc1Cl | enzyme activity, inhibitor |  | 5 µM | remaining activity | 112% |
| COc1cc2ncnc(Nc3ccc(Oc4ccccc4)cc3C)c2cc1OC | enzyme activity, inhibitor |  | 1 µM | inhibition | -2% |
| CS(=O)(=O)CCNCc1ccc(-c2ccc3ncnc(Nc4ccc(OCc5cccc(F)c5)c(Cl)c4)c3c2)o1 | cell-free assay |  | 0.5 µM | remaining signal | 71.8% |
| CCN1CCN(Cc2ccc(NC(=O)c3ccc(C)c(Oc4ccnc5[nH]ccc45)c3)cc2C(F)(F)F)CC1 | target engagement in cells, inhibitor, chemoproteomics | A-375 | 0.5 µM | inhibition | -10.4% |
| C[C@@H](c1cccc(C#N)c1)n1cc(Cl)cc(C(N)=O)c1=N | cell-free assay, competition with immobilised ligand |  | 1 µM | remaining binding | 100% |
| COc1cc(Cl)c(C(=O)N[C@@H](CN[C@H]2CC[C@@H](N)CC2)Cc2ccc(C#N)cc2)cc1-c1ccc(CN[C@H](C)c2ccc(C)cc2)o1 | enzyme activity, inhibitor |  | 1 µM | remaining activity | 93% |
| C[S+]([O-])c1ccc(-c2nc(-c3ccncc3)c(-c3ccc(F)cc3)[nH]2)cc1 (stereo not shown) | cell-free assay |  | 0.5 µM | remaining signal | 94.7% |
| O=C(Nc1cnc(Oc2ccc(F)cc2)nc1)N1CCc2ncccc2[C@@H]1c1ccc(F)cc1 | cell-free assay, competition with immobilised ligand |  | 1 µM | remaining binding | 84% |
